Assay outcomes as filed in PubChem.
A selection: hits, their analogues and other compounds. The true share with any hit is near 3.5%.
STAT3 activator: activators of IL-6 induced STAT3 signaling | U3A cells, IL-6 STAT3-luciferase reporter, luminescence; 100% = signal with IL-6 EC80 alone | activation (% of control), % at 5.6 µM | 190,000 tested, 0.91% active | AID 871;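 active means activation above the screen-wide mean of compound activation plus 3 SD, cut at about 130% in these data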
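Test system: STAT3-luciferase reporter U3A cells; Detection: reporter luminescence signal; Times: 1 h compound pre-exposure, 6 h IL-6 stimulation, 37 °C; Benchmarks: IL-6-only high control; Also added: IL-6 stimulus at 33 ng/mL final.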
FXIa inh: blocks human coagulation factor XIa protease activity; inhibition, % at 5 µM; P03951; purified FXIa, Boc-Glu-Ala-Arg-AMC fluorogenic substrate; 220,000 tested, 0.14% active;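 active means inhibition of at least 40%; inactive means inhibition below 40%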;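 further: fluorescence of freed AMC excited at 355 nm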
FXIIa inh: blocks human coagulation factor XIIa protease activity; P00748; 220,000 tested, 0.3% active; purified FXIIa, Boc-QGR-AMC fluorogenic substrate, 2 h; AID 800; inhibition, % at 5 µM; in the data active means inhibition above about 40%
Thrombin inh: inhibitors of human thrombin | P00734 | alpha-thrombin, Boc-VPR-AMC fluorogenic substrate cleavage | inhibition, % at 5 µM | 220,000 tested, 0.26% active | AID 1046;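 active means inhibition at or above 40%; inactive means inhibition below 40%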
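Test system: human alpha-thrombin; medium: pH 7.5 Tris-saline with Tween 20; times: reaction at room temperature; signal: AMC fluorescence at 355 nm excitation and 460 nm emission; also added: Boc-VPR-AMC substrate, 15 µM final; dosing: one concentration per compound, 5 µM, with 0.2% DMSO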
hK5 inh: inhibitors of human kallikrein 5 | 210,000 tested, 0.59% active | recombinant hK5, fluorogenic AMC substrate cleavage | inhibition, % at 5 µM | Q9Y337;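 active means inhibition of 40% or more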
AHR act: activates the human aryl hydrocarbon receptor; activation, % at 5 µM; 320,000 tested, 2.5% active; AID 2796; AHR-responsive luciferase reporter cells, luminescence; in the data active means activation above about 47%
Target sequence (P35869 whole entry, looked up): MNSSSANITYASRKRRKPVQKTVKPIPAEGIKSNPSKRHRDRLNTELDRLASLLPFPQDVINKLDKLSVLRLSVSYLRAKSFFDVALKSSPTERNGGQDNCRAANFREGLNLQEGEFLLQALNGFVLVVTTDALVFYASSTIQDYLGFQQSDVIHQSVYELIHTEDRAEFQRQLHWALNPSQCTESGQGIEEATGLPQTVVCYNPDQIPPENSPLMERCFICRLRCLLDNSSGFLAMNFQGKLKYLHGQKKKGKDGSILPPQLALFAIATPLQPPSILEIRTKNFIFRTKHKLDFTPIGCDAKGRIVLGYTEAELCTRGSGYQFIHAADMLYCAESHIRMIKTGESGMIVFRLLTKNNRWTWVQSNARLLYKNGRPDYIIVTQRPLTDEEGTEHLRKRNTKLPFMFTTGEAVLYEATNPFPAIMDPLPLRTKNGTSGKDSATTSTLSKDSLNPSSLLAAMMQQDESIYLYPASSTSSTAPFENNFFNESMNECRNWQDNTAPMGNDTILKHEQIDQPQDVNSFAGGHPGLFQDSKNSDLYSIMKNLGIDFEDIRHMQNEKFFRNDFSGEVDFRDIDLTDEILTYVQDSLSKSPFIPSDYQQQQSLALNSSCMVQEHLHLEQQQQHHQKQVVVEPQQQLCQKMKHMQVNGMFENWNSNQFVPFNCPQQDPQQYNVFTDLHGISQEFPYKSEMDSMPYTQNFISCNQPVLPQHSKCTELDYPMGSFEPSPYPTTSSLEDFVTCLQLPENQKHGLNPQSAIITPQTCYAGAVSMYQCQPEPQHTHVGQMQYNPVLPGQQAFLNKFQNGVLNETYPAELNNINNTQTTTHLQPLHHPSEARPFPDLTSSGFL
Each line names hits and unclear results; the compound was inactive in the other large screens.

c1ccc(CSc2ncnc3sccc23)cc1	hK5 inh 42
Cc1ccc(-c2nc(SCC(=O)NCC3CCCO3)c(-c3ccccc3)[nH]2)cc1 (stereo unspecified)	AHR act 70
CCOC(=O)N1CCN(C(=O)c2ccccc2N(C)S(C)(=O)=O)CC1	Thrombin inh 55
COCCNc1ncnc2c1[nH]c1ccccc12	AHR act 74 (no result: STAT3 activator)
CCCn1cnc2cc(NC(=O)c3ccco3)ccc21	AHR act 60 (no result: STAT3 activator, FXIa inh, FXIIa inh, Thrombin inh, hK5 inh)
CCCCOc1ccccc1NC(=O)c1ccc(=O)[nH]c1	none
CSc1ccc(C#N)cc1NC(=O)c1ccc(Cl)cc1Cl	AHR act 59.2
COc1cccc(N2CCN(C(=O)c3cc4ccc(OC)cc4[nH]3)CC2)c1	none (no result: STAT3 activator, FXIa inh, FXIIa inh, Thrombin inh, hK5 inh)
CCCCn1c(=N)n(CC(=O)c2ccc(Br)s2)c2ccccc21	AHR act 52 (no result: STAT3 activator)
CC(C)C[C@H]1CN=C(Nc2ccccc2)N1CC1CCC(C(C)(C)C)CC1 (stereo partly specified)	none (no result: STAT3 activator, FXIa inh, FXIIa inh, Thrombin inh, hK5 inh)
O=C(NC(=S)Nc1ccc(S(=O)(=O)Nc2nccs2)cc1)c1ccccc1F	FXIIa inh 77
COc1ccc(C(=O)NC(C)c2ccncc2)cc1S(=O)(=O)N(C)Cc1ccccc1 (stereo unspecified)	none (no result: STAT3 activator, FXIa inh, FXIIa inh, Thrombin inh, hK5 inh)
CCN(/C=N/c1sc2c(c1C#N)CCCCC2)CC	AHR act 57
COc1ccc2c(COC(=O)CCS(=O)(=O)c3ccccc3)cc(=O)oc2c1	none
O/N=C/c1ccccc1OCc1ccccc1F	none
Brc1csc(/C=N/Nc2nc3ccccc3s2)c1	AHR act 100
Cc1nc(N2CCCCC2)c2ccsc2n1	none
O=C(O)CSCC(=O)NCc1cccc(C(F)(F)F)c1	Thrombin inh 40.5
FC(F)Oc1ccc(NC(=S)N2CCc3ccccc32)cc1	AHR act 50.8
COc1ccc(NC(=O)/C=C/c2cc(Br)ccc2OC)cc1	none
S=C(NCC1CCCO1)Nc1ccc(Nc2ccccc2)cc1 (stereo unspecified)	hK5 inh 40.1
Cc1ccc2nc(SCC(=O)NC3CCCc4ccccc43)[nH]c2c1 (stereo unspecified)	AHR act 58.8
COc1ccc(/C=N/NC2=NS(=O)(=O)c3ccccc32)cc1OC	none (no result: STAT3 activator, FXIa inh, FXIIa inh, Thrombin inh, hK5 inh)
N#Cc1nc(COc2ccccc2F)oc1NCCCn1ccnc1	AHR act 71
CCN(CC)c1ccc(NC(=O)/C=C/c2cc(Br)ccc2OC)cc1	AHR act 55
O=C(CNc1cccc([N+](=O)[O-])c1)N/N=C/c1ccc([N+](=O)[O-])o1	none
O=C(c1cc2cc(F)ccc2[nH]1)N1CCN(C(=O)c2ccco2)CC1	AHR act 54 (no result: STAT3 activator, FXIa inh, FXIIa inh, Thrombin inh, hK5 inh)
Oc1ccc(-c2cn3c(n2)SCC3)cc1	AHR act 65
Cn1c(O)c(/C=N/Nc2ccccc2)c(=O)n(C)c1=O	AHR act 58
O=C1CN(C(=O)c2cc([N+](=O)[O-])ccc2Cl)C(c2ccc(F)cc2)c2cc(F)ccc2N1 (stereo unspecified)	none
C[C@@]12C(=O)N(CC3CCCO3)CC(=O)N1[C@H]1c3cc(Cl)ccc3OC[C@@H]1[C@@H]2c1ccccc1 (stereo partly specified)	none (no result: STAT3 activator, FXIa inh, FXIIa inh, Thrombin inh, hK5 inh)
Cc1nn(-c2ccc(C(=O)O)cc2)c(=O)c2ccccc12	none
NC(=O)CC1Nc2cccc3cccc(c23)NC1=O (stereo unspecified)	AHR act 51
CN(C(=O)CSc1cc(C(=O)c2nccn2C)c2ccccc2n1)c1ccccc1	none (no result: STAT3 activator)
Cc1ccc(/C=N/Nc2cccc3cccnc23)c(O)c1	AHR act 60
O=C(CCCc1cccs1)Nc1nc2c(s1)CCCC2	STAT3 activator 133
COc1ccc(C2C(C(=O)Nc3ccccc3OC)=C(C)Nc3ncnn32)cc1 (stereo unspecified)	FXIIa inh 107, hK5 inh 45
CCOC(=O)C[C@H]1c2ccc(C(F)(F)F)cc2S(=O)(=O)N1c1cccc(OC)c1	none (no result: STAT3 activator, FXIa inh, FXIIa inh, Thrombin inh, hK5 inh)
Cc1cc(NC(=O)Cc2ccccc2)ccc1NC(=O)c1cccs1	none
Cc1cc2n(n1)SC(Nc1cccc3ccccc13)N2 (stereo unspecified)	AHR act 53
Cc1ccc(S(=O)(=O)N2CCCCC2)cc1NC(=O)c1ccc(Cl)nc1	AHR act 75 (no result: STAT3 activator, FXIa inh, FXIIa inh, Thrombin inh, hK5 inh)
CCN(CC)CC(=O)Nc1ccc(-c2ccc(NC(=O)CN(CC)CC)c(OC)c2)cc1OC	none
CC(=O)Nc1ccc(NC(=O)C(C)Sc2n[nH]c(=O)n2Cc2ccccc2)cc1 (stereo unspecified)	none (no result: STAT3 activator, FXIa inh, FXIIa inh, Thrombin inh, hK5 inh)
O=C(NC1CCCCC1)c1cc(S(=O)(=O)N2CCCC2)ccc1Cl	none (no result: STAT3 activator, FXIa inh, FXIIa inh, Thrombin inh, hK5 inh)
CCOC(=O)C1CCN(C(=O)COC(=O)CNC(=O)c2ccc(OC)cc2)CC1	none
C(=N\Nc1nc(Nc2ccccc2)nc(Nc2ccccc2)n1)/c1cccnc1	AHR act 142
N=C1C(c2nc3ccccc3[nH]2)=C(O)CN1NC(=O)COc1cccc(F)c1	none
CCC(Sc1nncn1C)C(=O)Nc1nnc(-c2ccccc2Cl)s1 (stereo unspecified)	AHR act 52
COc1ccc(OC)c(C(=O)Nc2c(O)ccc3ccccc23)c1	none (no result: STAT3 activator, FXIa inh, FXIIa inh, Thrombin inh, hK5 inh)
CC1(C)CC(=O)C(C=Nc2ccccc2Sc2ccccc2)=C(O)C1	hK5 inh 44
Cc1ccc2cc(COC(=O)C3CCCO3)c(=O)[nH]c2c1 (stereo unspecified)	none
Cc1nn(C)c(=S)n1-c1ccc(Cl)cc1	hK5 inh 43.8
O=C(COC(=O)C12CC3CC(CC(O)(C3)C1)C2)NCCc1ccc(Cl)cc1	Thrombin inh 101
N#C/C(=C\Nc1ccc2cn[nH]c2c1)c1nc(-c2ccccc2)cs1	none (no result: AHR act)
CC(=O)c1ccc(S(=O)(=O)Nc2ccc(-c3cn4c(n3)SCC4)cc2)cc1	Thrombin inh 42
O=C(N/N=C1\CC2CC=CC12)c1ccc(Br)cc1 (stereo unspecified)	none
CCOC(=O)N1CCN(C(=O)c2oc3ccc(S(=O)(=O)N4CCOCC4)cc3c2C)CC1	Thrombin inh 40
CC(C(=O)O)n1cc(Cl)cn1 (stereo unspecified)	hK5 inh 51
Nc1nc(-c2ccco2)nn1S(=O)(=O)c1ccc(Cl)cc1	none
COc1cc2c(cc1NC(=O)C1CCCO1)oc1ccccc12 (stereo unspecified)	STAT3 activator 166.3
CCN(CC)S(=O)(=O)c1ccc(OCC(=O)NC(=O)Cc2ccccc2)c([N+](=O)[O-])c1	none (no result: STAT3 activator, FXIa inh, FXIIa inh, Thrombin inh, hK5 inh)
COc1ccc(/C=N/NC(=O)c2cccc(Br)c2)cc1CSc1ccccn1	AHR act 56.0
CC(=O)c1c(NCCc2ccccc2)nc(=S)n(-c2ccccc2)c1C	none
Clc1cccc2sc(N3CCCC3)nc12	hK5 inh 109
C(=N\Nc1ccccc1)/c1nc2ccccc2s1	AHR act 69 (no result: STAT3 activator)
